Calls of active or inactive are those of the source.
What was measured:
[1] = target: T1, Receptor-type tyrosine-protein phosphatase zeta (Homo sapiens, UniProt P23471); test: Inhibition of human recombinant PTPRZ1 using pNPP as substrate at 1 uM by fluorescence spectrometric analysis relative to control
Outline: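 Screening used single-point testing at 1.0 μM against 0.1 μM human recombinant PTPRZ1 with p-NPP substrate. Phosphate release was detected with a phosphate sensor reagent by fluorescence (excitation 430 nm, emission 450 nm). The cutoff for activity was at least 10% inhibition of phosphatase activity.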

[2] = target: T1, Receptor-type tyrosine-protein phosphatase zeta; test: Inhibition of PTPRZ1 in human HeLa cells assessed as increase in EGF-induced tryrosine phosphorylation at 0.1 to 10 uM incubated for 10 mins after EGF stimulation for 10 mins by ELISA relative to control; format: cell-based
Outline: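 HeLa cells were grown in RPMI-1640 with 10% FBS and seeded at 2 × 10^4 cells/well in triplicate. After 24 h serum starvation, cells received 50 ng/mL EGF for 10 min, then compound at 0.1, 1.0 or 10.0 μM for 10 min, against 0.25% DMSO control. Total phosphotyrosine was measured by a tyrosine-phosphorylation ELISA kit. A rise of at least 10% was the selection criterion.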

[3] = target: T1, Receptor-type tyrosine-protein phosphatase zeta; test: Inhibition of PTPRZ1 (unknown origin) using pNPP as substrate preincubated for 15 mins followed by substrate addition measured after 10 mins by spectrophotometric analysis
[4] = target: T2, Tyrosine-protein phosphatase non-receptor type 1 (Homo sapiens, UniProt P18031); test: Inhibition of human recombinant PTP1B using pNPP as substrate by fluorescence spectrometric analysis
T2 sequence (P18031 whole entry): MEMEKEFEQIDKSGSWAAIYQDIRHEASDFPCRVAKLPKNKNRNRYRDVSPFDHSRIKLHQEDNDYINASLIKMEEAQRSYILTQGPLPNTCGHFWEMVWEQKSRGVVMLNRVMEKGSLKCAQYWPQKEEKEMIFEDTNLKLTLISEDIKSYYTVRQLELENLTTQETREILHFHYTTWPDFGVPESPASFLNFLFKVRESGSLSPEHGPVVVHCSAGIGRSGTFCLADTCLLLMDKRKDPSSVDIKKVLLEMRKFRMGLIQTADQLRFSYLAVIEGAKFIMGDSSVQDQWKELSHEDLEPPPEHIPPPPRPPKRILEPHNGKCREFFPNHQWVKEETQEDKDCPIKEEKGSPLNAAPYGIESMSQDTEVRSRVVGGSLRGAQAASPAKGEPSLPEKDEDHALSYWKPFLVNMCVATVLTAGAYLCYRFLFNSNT
Outline: (§1)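 Human recombinant enzyme (PTPRZ1 or PTP1B) was used at 0.1 μM with p-NPP substrate. Released phosphate was detected with a phosphate sensor reagent as a fluorescence increase (excitation 430 nm, emission 450 nm). IC50 was derived from compound concentrations of 0.001–100 μM.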

[5] = target: T1, Receptor-type tyrosine-protein phosphatase zeta; test: Inhibition of human recombinant PTPRZ1 using pNPP as substrate by fluorescence spectrometric analysis; outline: as §1
[6] = Drug level in mouse plasma at 60 mg/kg after 1 hr by GC-MS analysis; format: ADME, organism-based
Outline: (§2)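 Mice were dosed at 60 mg/kg by oral gavage and killed 1 h later. Brain and plasma were analyzed by GC-MS (EI at 70 eV, full scan m/z 50–600). Plasma (100 μL) was precipitated with three volumes of cold methanol, dried and reconstituted in heptane. The reference was a standard serially half-diluted in heptane from 5 μg/mL. Concentrations were a preliminary estimate.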

[7] = target: T1, Receptor-type tyrosine-protein phosphatase zeta; test: Inhibition of PTPRZ1 in human SH-SY5Y cells assessed as increase in TrkA tryrosine 490 phosphorylation at 1 to 10 uM after 20 mins by Western blot analysis relative to control; format: cell-based
Outline: (§3)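 Human SH-SY5Y cells were grown in EMEM/F12 (1:1) with 10% FBS at 37 °C, 5% CO2, then switched to serum-free medium. They were treated for 20 min with 1.0, 5.0 or 10.0 μM compound or DMSO vehicle. Lysates (20 μg protein) were western blotted for phospho-TrkA Y490 and phospho-ALK Y1278, reprobed for total TrkA/ALK, detected by ECL and quantified by densitometry. Data are mean ± S.E.M., ANOVA/Tukey.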

[8] = Drug level in mouse brain at 60 mg/kg after 1 hr by GC-MS analysis; format: ADME, organism-based; settings: read-out: Drug uptake; outline: as §2
[9] = target: T1, Receptor-type tyrosine-protein phosphatase zeta; test: Inhibition of PTPRZ1 in human SH-SY5Y cells assessed as increase in Alk tryrosine 1278 phosphorylation at 1 to 10 uM after 20 mins by Western blot analysis relative to control; format: cell-based; outline: as §3
[10] = tested on: PC-12; test: Cytoprotective activity against amphetamine-induced toxicity in rat PC12 cells at 1 uM after 20 hrs by MTT assay; format: functional, cell-based
Outline: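 Rat PC12 cells were grown in RPMI-1640 with 10% FBS at 10^4 cells/well. They were incubated for 20 h with 1.0 mM amphetamine plus 1.0 μM compound. Viability was read by MTT: cells were washed, given medium with MTT (20 μL of a 5 mg/mL stock) for 4 h, solubilized in DMSO, and absorbance read at 570 nm. Data are mean ± S.E.M., compared by one-way ANOVA with Tukey's test.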

T1 sequence (P23471 whole entry): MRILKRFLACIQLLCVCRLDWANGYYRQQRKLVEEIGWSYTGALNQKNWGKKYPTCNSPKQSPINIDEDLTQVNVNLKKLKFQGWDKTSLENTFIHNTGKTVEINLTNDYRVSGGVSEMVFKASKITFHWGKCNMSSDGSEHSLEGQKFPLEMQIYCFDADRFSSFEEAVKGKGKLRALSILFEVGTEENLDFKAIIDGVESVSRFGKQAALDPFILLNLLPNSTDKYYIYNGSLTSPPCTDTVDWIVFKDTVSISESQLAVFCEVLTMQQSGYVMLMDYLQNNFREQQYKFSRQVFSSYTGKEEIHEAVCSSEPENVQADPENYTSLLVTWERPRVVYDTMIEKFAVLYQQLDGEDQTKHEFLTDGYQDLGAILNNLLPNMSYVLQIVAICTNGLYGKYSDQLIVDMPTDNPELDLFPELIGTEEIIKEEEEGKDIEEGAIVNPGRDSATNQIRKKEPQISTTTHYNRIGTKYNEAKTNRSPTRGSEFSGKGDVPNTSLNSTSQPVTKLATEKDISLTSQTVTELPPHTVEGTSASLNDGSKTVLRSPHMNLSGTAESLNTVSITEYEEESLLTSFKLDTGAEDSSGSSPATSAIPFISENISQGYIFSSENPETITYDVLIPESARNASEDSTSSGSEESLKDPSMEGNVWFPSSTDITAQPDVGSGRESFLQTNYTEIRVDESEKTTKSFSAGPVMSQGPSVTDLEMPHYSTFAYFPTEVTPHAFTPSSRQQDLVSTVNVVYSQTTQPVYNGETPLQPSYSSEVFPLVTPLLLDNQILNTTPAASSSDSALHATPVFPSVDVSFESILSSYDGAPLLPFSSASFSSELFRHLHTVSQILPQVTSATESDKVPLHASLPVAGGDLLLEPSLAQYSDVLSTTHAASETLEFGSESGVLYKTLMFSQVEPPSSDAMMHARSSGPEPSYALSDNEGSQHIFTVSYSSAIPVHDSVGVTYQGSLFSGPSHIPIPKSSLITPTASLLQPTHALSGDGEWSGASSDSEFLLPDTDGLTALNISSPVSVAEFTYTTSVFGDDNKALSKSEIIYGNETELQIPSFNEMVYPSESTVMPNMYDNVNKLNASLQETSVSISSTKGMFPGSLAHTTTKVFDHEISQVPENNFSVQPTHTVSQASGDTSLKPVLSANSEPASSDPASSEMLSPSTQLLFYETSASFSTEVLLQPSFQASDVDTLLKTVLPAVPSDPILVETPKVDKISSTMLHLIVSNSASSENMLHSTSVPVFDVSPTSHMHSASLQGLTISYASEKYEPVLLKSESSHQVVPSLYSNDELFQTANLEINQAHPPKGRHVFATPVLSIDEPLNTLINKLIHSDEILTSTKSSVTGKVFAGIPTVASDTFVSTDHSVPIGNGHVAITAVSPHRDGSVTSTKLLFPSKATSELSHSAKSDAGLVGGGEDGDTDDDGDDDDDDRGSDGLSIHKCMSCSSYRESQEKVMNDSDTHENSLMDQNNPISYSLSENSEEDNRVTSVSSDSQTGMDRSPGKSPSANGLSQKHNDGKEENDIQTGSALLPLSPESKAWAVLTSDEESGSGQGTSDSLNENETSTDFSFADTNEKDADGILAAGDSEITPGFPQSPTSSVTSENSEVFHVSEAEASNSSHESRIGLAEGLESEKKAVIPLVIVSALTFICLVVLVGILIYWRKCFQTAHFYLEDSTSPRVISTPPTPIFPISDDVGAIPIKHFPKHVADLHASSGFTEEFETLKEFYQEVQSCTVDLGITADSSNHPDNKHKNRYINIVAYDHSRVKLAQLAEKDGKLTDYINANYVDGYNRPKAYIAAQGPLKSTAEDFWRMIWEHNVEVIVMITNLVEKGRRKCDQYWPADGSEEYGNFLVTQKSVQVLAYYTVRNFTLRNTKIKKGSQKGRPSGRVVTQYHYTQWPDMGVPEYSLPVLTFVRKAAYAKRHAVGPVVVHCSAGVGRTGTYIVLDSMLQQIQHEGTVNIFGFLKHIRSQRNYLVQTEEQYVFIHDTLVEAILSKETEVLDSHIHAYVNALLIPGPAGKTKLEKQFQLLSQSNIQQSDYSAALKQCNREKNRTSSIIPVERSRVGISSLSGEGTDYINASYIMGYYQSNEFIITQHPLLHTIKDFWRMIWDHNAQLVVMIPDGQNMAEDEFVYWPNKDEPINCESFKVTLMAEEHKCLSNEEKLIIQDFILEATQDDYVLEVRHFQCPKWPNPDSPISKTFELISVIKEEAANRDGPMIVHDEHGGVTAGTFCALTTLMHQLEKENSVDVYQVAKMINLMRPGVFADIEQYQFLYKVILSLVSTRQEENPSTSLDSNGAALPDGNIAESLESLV

| SMILES | inhibition [1] | inhibition [2] | IC50 [5] [nM] | other results |
| --- | --- | --- | --- | --- |
| FC(F)(F)Sc1ccc(OCc2ccncc2)cc1 | inactive | < 10% |  |  |
| O=C(Nc1ccc(S(=O)(=O)C(F)(F)F)cc1)c1ccc(S(=O)(=O)C(F)(F)F)cc1 | inactive | inactive |  |  |
| FC(F)(F)Sc1ccc(NCc2ccc(Cl)cc2)cc1 |  | inactive |  |  |
| O=C(Cc1ccc(S(=O)(=O)C(F)(F)F)cc1)NCc1ccc(S(=O)(=O)C(F)(F)F)cc1 | inactive | ≥ 10% |  |  |
| O=S(=O)(c1ccc(COc2ccc(S(=O)(=O)C(F)(F)F)cc2)cc1)C(F)(F)F | inactive | inactive |  | IC50 [3]: 3500 nM |
| O=C(Cc1ccc(S(=O)(=O)C(F)(F)F)cc1)Nc1ccc(S(=O)(=O)C(F)(F)F)cc1 | ≥ 10% | ≥ 10% | > 10000 | IC50 [4]: Not Active |
| FC(F)(F)Sc1ccc(NCc2ccccc2)cc1 | ≥ 10% | ≥ 10% | 5000 | IC50 ([4]; read-out: IC50): 1000 nM |
| O=S(=O)(c1ccc(OCc2ccc(SC(F)(F)F)cc2)cc1)C(F)(F)F | inactive | inactive |  | fold change (FC) [7]: 2 to 3 |

More lines, main results first:

| inhibition [1] | inhibition [2] | IC50 [5] [nM] | SMILES | other results |
| --- | --- | --- | --- | --- |
| < 10% | ≥ 10% |  | FC(F)(F)Sc1ccc(CN(Cc2ccc(SC(F)(F)F)cc2)Cc2ccc(SC(F)(F)F)cc2)cc1 |  |
| inactive | ≥ 10% |  | O=C(Nc1ccc(SC(F)(F)F)cc1)c1ccc(SC(F)(F)F)cc1 |  |
|  | inactive |  | FC(F)(F)Sc1ccc(CNCc2ccccc2)cc1 |  |
| ≥ 10% | ≥ 10% | 800 | O=C(Cc1ccc(SC(F)(F)F)cc1)NCc1ccc(SC(F)(F)F)cc1 | IC50 [4]: Not Active |
| inactive | ≥ 10% |  | FC(F)(F)Sc1ccc(CNc2ccc(SC(F)(F)F)cc2)cc1 |  |
| ≥ 10% | ≥ 10% | 100 | FC(F)(F)Sc1ccc(COc2ccc(SC(F)(F)F)cc2)cc1 | concentration at 1 h [6]: 100 to 300 ng/mL; fold change (FC) [7]: 2 to 3; concentration at 1 h [8]: 500 to 1000 ng/mL; fold change (FC) [9]: 2; IC50 [4]: Not Active; Activity [10]: Active |
| ≥ 10% | ≥ 10% | 100 | FC(F)(F)Sc1ccc(CNCc2ccc(SC(F)(F)F)cc2)cc1 | IC50 ([4]; read-out: IC50): 700 nM |
| inactive | ≥ 10% |  | O=C(Cc1ccc(SC(F)(F)F)cc1)Nc1ccc(SC(F)(F)F)cc1 |  |
| ≥ 10% | ≥ 10% | > 100000 | O=C(NCc1ccc(SC(F)(F)F)cc1)c1ccc(SC(F)(F)F)cc1 | IC50 [4]: Not Active |

— ChEMBL document CHEMBL4251614, “Development of inhibitors of receptor protein tyrosine phosphatase β/ζ (PTPRZ1) as candidates for CNS disorders” (Eur J Med Chem, 2018)
